Measured values published in ChEMBL document CHEMBL1133105, “Antimalarial, antitrypanosomal, and antileishmanial activities and cytotoxicity of bis(9-amino-6-chloro-2-methoxyacridines): influence of the linker” (J Med Chem, 2000).

Experiments:
Leishmania infantum [1] = experiment: Percentage of activity against Leishmania infantum at 6.25 uM; Toxic upon mouse primary peritoneal macrophages; type: functional, organism-based
Summary of the method: (§1)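 Starch-stimulated mouse peritoneal macrophages, 30 000/well, infected after 24 h with spleen-derived L. infantum amastigotes (10:1) together with 2-fold drug dilutions (12.5–1.56 µM). Incubated 7 days at 37 °C, 5% CO2. Wright-stained slides scored microscopically as % reduction of total parasite load or of infected macrophages. Uninfected treated cultures judged microscopically for macrophage toxicity.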

Leishmania infantum [2] = experiment: Percentage of activity against Leishmania infantum at 1.56 uM; type: functional; summary of the method: as §1
Leishmania infantum [3] = experiment: Percentage of activity against Leishmania infantum at 12.5 uM Concentration; Toxic upon mouse primary peritoneal macrophages; type: functional, organism-based; summary of the method: as §1
Leishmania infantum [4] = experiment: Percentage of activity against Leishmania infantum at 3.13 uM; type: functional; summary of the method: as §1
MRC5 [5] = experiment: Cytotoxicity on MRC-5 cells at 12.5 uM; type: functional; conditions: Homo sapiens
Summary of the method: (§2)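 MRC-5 human diploid embryonic lung cells seeded at 5 000/well, washed after 24 h, then given 2-fold drug dilutions (25, 12.5, 6.25, 3.13 µM) in RPMI + 5% FCS, final DMSO below 0.5%. Incubated 7 days at 37 °C, 5% CO2. MTT colorimetric read-out, scored as % reduction of absorbance at 540 nm versus untreated controls.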

MRC5 [6] = experiment: Cytotoxicity on MRC-5 cells at 25 uM; type: functional; conditions: Homo sapiens; summary of the method: as §2
MRC5 [7] = experiment: Cytotoxicity on MRC-5 cells at 3.13 uM; type: functional; conditions: Homo sapiens; summary of the method: as §2
MRC5 [8] = experiment: Cytotoxicity on MRC-5 cells at 6.25 uM; type: functional; conditions: Homo sapiens; summary of the method: as §2
Plasmodium falciparum [9] = experiment: Parasite growth inhibition against Plasmodium falciparum W2; type: functional, organism-based
Summary of the method: (§3)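 Asynchronous cultures of each strain on human erythrocytes (0.5% parasitemia, 1% final hematocrit) were exposed to serially diluted drug for 24 h at 37 °C. Then 0.5 µCi [3H]hypoxanthine per well was added for 24 h. Incorporation was compared with a drug-free control on the same plate. IC50 was taken from the concentration-response curve as the mean of several independent experiments. DMSO was at most 0.1%.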

Plasmodium falciparum [10] = experiment: Parasite growth inhibition against Plasmodium falciparum F32A; type: functional, organism-based; summary of the method: as §3
Plasmodium falciparum [11] = experiment: Parasite growth inhibition against Plasmodium falciparum FCM29; type: functional, organism-based; summary of the method: as §3
Plasmodium falciparum [12] = experiment: Parasite growth inhibition against Plasmodium falciparum FCR3; type: functional, organism-based; summary of the method: as §3
Plasmodium falciparum [13] = experiment: In vitro sensitivity for Plasmodium falciparum FcB1R; type: functional, organism-based
Summary of the method: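 Asynchronous P. falciparum cultures in human erythrocytes (0.5% parasitemia, 1% haematocrit) exposed to serially diluted drug for 24 h at 37 °C. [3H]hypoxanthine (0.5 µCi/well) then added for a further 24 h. Uptake compared with drug-free controls on the same plate. IC50 taken from the concentration–response curve, averaged over independent experiments. DMSO ≤0.1%.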

Plasmodium falciparum [14] = experiment: Parasite growth inhibition against Plasmodium falciparum GP1; type: functional, organism-based; summary of the method: as §3
Plasmodium falciparum [15] = experiment: Parasite growth inhibition against Plasmodium falciparum K1; type: functional, organism-based; summary of the method: as §3
Trypanosoma cruzi [16] = experiment: Percentage of activity against Trypanosoma cruzi at 1.56 uM; type: functional
Summary of the method: (§4)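 Mouse peritoneal macrophages, 30 000/well, infected after 24 h with about 100 000 T. cruzi trypomastigotes per well plus 2-fold drug dilutions (12.5–1.56 µM). Incubated 4 days at 37 °C, 5% CO2. Methanol-fixed, Giemsa-stained and scored microscopically as % reduction of total parasite load (free trypomastigotes plus intracellular amastigotes) versus untreated controls.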

Trypanosoma cruzi [17] = experiment: Percentage of activity against Trypanosoma cruzi at 12.5 uM; Toxic upon mouse primary peritoneal macrophages; type: functional, organism-based; summary of the method: as §4
Trypanosoma cruzi [18] = experiment: Percentage of activity against Trypanosoma cruzi at 3.13 uM; type: functional; summary of the method: as §4
Trypanosoma cruzi [19] = experiment: In Vitro evaluation for the percentage of activity towards Trypanosoma cruzi at 6.25 uM Concentration; Toxic upon mouse primary peritoneal macrophages; type: functional, organism-based; summary of the method: as §4
Trypanosoma brucei [20] = experiment: Percentage of activity against Trypanosoma brucei at 6.25 uM; type: functional
Summary of the method: (§5)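 Bloodstream-form T. brucei in HMI-9 medium, 10 000 parasites/well, exposed to 12.5, 6.25, 3.13 and 1.56 µM drug for 4 days. Read-out is % inhibition of parasite multiplication. Macrophage toxicity judged on mouse primary peritoneal macrophages.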

Trypanosoma brucei [21] = experiment: Percentage of activity against Trypanosoma brucei at 1.56 uM; type: functional; summary of the method: as §5
Trypanosoma brucei [22] = experiment: Percentage of activity against Trypanosoma brucei at 3.13 uM; type: functional; summary of the method: as §5
Plasmodium falciparum [23] = experiment: Growth inhibition of chloroquine-sensitive Plasmodium falciparum 3D7
Leishmania infantum [24] = experiment: Percentage of activity against Leishmania infantum 6.25 uM; type: functional; summary of the method: as §1
Leishmania infantum [25] = experiment: In Vitro evaluation for the percentage of activity towards Leishmania infantum at 12.5 uM Concentration; type: functional; summary of the method: as §1
Trypanosoma cruzi [26] = experiment: Percentage of activity against Trypanosoma cruzi at 12.5 uM; type: functional; summary of the method: as §4
Trypanosoma cruzi [27] = experiment: Percentage of activity against Trypanosoma cruzi at 6.25 uM Concentration; type: functional; summary of the method: as §4
Trypanosoma brucei [28] = experiment: Percentage of activity against Trypanosoma brucei at 12.5 uM; type: functional; summary of the method: as §5
Leishmania infantum [29] = experiment: In Vitro evaluation for the percentage of activity towards Leishmania infantum at 3.13 uM Concentration; Toxic upon mouse primary peritoneal macrophages; type: functional, organism-based; summary of the method: as §1
Leishmania infantum [30] = experiment: In Vitro evaluation for the percentage of activity towards Leishmania infantum at 1.56 uM Concentration; Toxic upon mouse primary peritoneal macrophages; type: functional, organism-based; summary of the method: as §1
Trypanosoma cruzi [31] = experiment: In Vitro evaluation for the percentage of activity towards Trypanosoma cruzi at 3.13 uM Concentration; Toxic upon mouse primary peritoneal macrophages; type: functional, organism-based; summary of the method: as §4
Trypanosoma brucei [32] = experiment: In Vitro evaluation for the percentage of activity towards Trypanosoma brucei at 12.5 uM Concentration; Toxic upon mouse primary peritoneal macrophages; type: functional, organism-based; summary of the method: as §5
MRC5 [33] = experiment: In Vitro cytotoxicity on MRC-5 cells; type: functional; conditions: Homo sapiens; summary of the method: as §2
Plasmodium falciparum [34] = experiment: Growth inhibition against chloroquine-resistant Plasmodium falciparum K1; type: functional, organism-based; summary of the method: as §3
Trypanosoma cruzi [35] = experiment: In Vitro evaluation for the percentage of activity towards Trypanosoma cruzi at 1.56 uM Concentration; Toxic upon mouse primary peritoneal macrophages; type: functional; summary of the method: as §4
Plasmodium falciparum [36] = experiment: Inhibition of Plasmodium falciparum 3D7
Plasmodium falciparum [37] = experiment: Inhibition of Plasmodium falciparum W2
Plasmodium falciparum [38] = experiment: Inhibition of Plasmodium falciparum FCR3
Plasmodium falciparum [39] = experiment: Inhibition of Plasmodium falciparum F32A
Trypanosoma brucei [40] = experiment: In Vitro inhibition concentration against Trypomastigote form of Trypanosoma brucei; type: functional, organism-based
Summary of the method: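 Bloodstream-form trypomastigotes were grown in HMI-9 medium. 10 000 parasites per well were incubated with drug at 12.5, 6.25, 3.13 and 1.56 µM for 4 days, and parasite multiplication was assessed.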

Compound	Cytotoxicity (Leishmania infantum [1])	Antileishmanial activity (% reduction of parasite load) (Leishmania infantum [2]) [%]	Cytotoxicity (Leishmania infantum [3])	Percent antileishmanial activity (reduction of parasite load) (Leishmania infantum [4]) [%]	cytotoxicity at 12.5 µM (MRC5 [5]) [%]	cytotoxicity at 25 µM (MRC5 [6]) [%]	cytotoxicity at 3.13 µM (MRC5 [7]) [%]	cytotoxicity at 6.25 µM (MRC5 [8]) [%]	IC50 (Plasmodium falciparum [9]) [nM]	IC50 (Plasmodium falciparum [10]) [nM]	IC50 (Plasmodium falciparum [11]) [nM]	IC50 (Plasmodium falciparum [13]) [nM]	IC50 (Plasmodium falciparum [14]) [nM]	Parasite load reduction (Trypanosoma cruzi [16]) [%]	Cytotoxicity (Trypanosoma cruzi [17])	Reduction of T. cruzi parasite load (Trypanosoma cruzi [18]) [%]	Cytotoxicity (Trypanosoma cruzi [19])	Inhibition of parasite multiplication (Trypanosoma brucei [20]) [%]	Percent inhibition of parasite multiplication (Trypanosoma brucei [21]) [%]	Parasite growth inhibition (Trypanosoma brucei [22]) [%]	other results
COc1ccc2nc3cc(Cl)ccc3c(NCCCN(CCCNc3c4ccc(Cl)cc4nc4ccc(OC)cc34)C(=O)[C@@H](C)NC(=O)OC(C)(C)C)c2c1	Toxic	95	Toxic	99	84	100	81	84	18	89	11	33	66	60	Toxic	95	Toxic	100	100	100	IC50 (Plasmodium falciparum [12]): 32 nM; IC50 (Plasmodium falciparum [15]): 23 nM; IC50 (Plasmodium falciparum [23]): 57 nM
COc1ccc2nc3cc(Cl)ccc3c(NCCCN3CCN(CCCNc4c5ccc(Cl)cc5nc5ccc(OC)cc45)CC3)c2c1	–	0	–	0	0	0	0	0	12	8	13	17	11	–	–	0	–	90	60	80	Antileishmanial activity (% reduction of parasite load) (Leishmania infantum [24]): 0%; Percent inhibition of Leishmania infantum (Leishmania infantum [25]): 0%; IC50 (Plasmodium falciparum [12]): 18 nM; IC50 (Plasmodium falciparum [15]): 16 nM; T. cruzi parasite load reduction (Trypanosoma cruzi [26]): 0%; Reduction of T. cruzi parasite load (Trypanosoma cruzi [27]): 0%; Inhibition of parasite multiplication (Trypanosoma brucei [28]): 100%; IC50 (Plasmodium falciparum [23]): 13 nM
COc1ccc2nc3cc(Cl)ccc3c(NCCCN(CCCNc3c4ccc(Cl)cc4nc4ccc(OC)cc34)C(=O)CCN3CCCC3)c2c1	Toxic	–	Toxic	–	65	76	37	39	–	–	–	91	–	0	Toxic	–	Toxic	100	100	100	Cytotoxicity (Leishmania infantum [29]): Toxic; Cytotoxicity (Leishmania infantum [30]): Toxic; Cytotoxicity (Trypanosoma cruzi [31]): Toxic; Cytotoxicity (Trypanosoma brucei [32]): Toxic
O=C(Cn1ccnc1[N+](=O)[O-])NCc1ccccc1 [BENZNIDAZOLE]	–	–	–	–	–	–	–	–	–	–	–	–	–	–	–	–	–	–	–	–	CC50 (MRC5 [33]): > 50000 nM
COc1ccc2nc3cc(Cl)ccc3c(NCCCN(CCCNc3c4ccc(Cl)cc4nc4ccc(OC)cc34)C(=O)C(CC(C)C)NC(=O)OC(C)(C)C)c2c1 (centres undefined)	Toxic	90	Toxic	95	49	55	42	47	15	52	13	27	63	40	Toxic	80	Toxic	100	100	100	IC50 (Plasmodium falciparum [12]): 17 nM; IC50 (Plasmodium falciparum [34]): 14 nM; IC50 (Plasmodium falciparum [23]): 48 nM
COc1ccc2nc3cc(Cl)ccc3c(NCCCN(CCCNc3c4ccc(Cl)cc4nc4ccc(OC)cc34)C(=O)C(C)NC(=O)OC(C)(C)C)c2c1 (centres undefined)	–	40	Toxic	60	100	100	0	100	10	66	11	31	35	0	Toxic	40	–	100	100	100	Antileishmanial activity (% reduction of parasite load) (Leishmania infantum [24]): 95%; IC50 (Plasmodium falciparum [15]): 12 nM; Reduction of T. cruzi parasite load (Trypanosoma cruzi [27]): 90%; Inhibition of parasite multiplication (Trypanosoma brucei [28]): 100%; IC50 (Plasmodium falciparum [23]): 22 nM
COc1ccc2nc3cc(Cl)ccc3c(NCCNCCNc3c4ccc(Cl)cc4nc4ccc(OC)cc34)c2c1	Toxic	–	Toxic	–	100	100	100	100	–	–	–	63	–	–	Toxic	–	Toxic	100	100	100	Cytotoxicity (Leishmania infantum [29]): Toxic; Cytotoxicity (Leishmania infantum [30]): Toxic; Cytotoxicity (Trypanosoma cruzi [35]): Toxic; Cytotoxicity (Trypanosoma cruzi [31]): Toxic; Inhibition of parasite multiplication (Trypanosoma brucei [28]): 100%
COc1ccc2nc3cc(Cl)ccc3c(NCCCCNCCCNc3c4ccc(Cl)cc4nc4ccc(OC)cc34)c2c1	Toxic	–	Toxic	–	100	100	100	100	–	–	–	61	–	–	Toxic	–	Toxic	100	100	100	Cytotoxicity (Leishmania infantum [29]): Toxic; Cytotoxicity (Leishmania infantum [30]): Toxic; Cytotoxicity (Trypanosoma cruzi [35]): Toxic; Cytotoxicity (Trypanosoma cruzi [31]): Toxic; Inhibition of parasite multiplication (Trypanosoma brucei [28]): 100%
COc1ccc2nc3cc(Cl)ccc3c(NCCCN(CCCNc3c4ccc(Cl)cc4nc4ccc(OC)cc34)C(=O)C(NC(=O)OC(C)(C)C)C(C)C)c2c1 (centres undefined)	Toxic	95	Toxic	99	59	60	43	54	40	57	16	25	83	70	Toxic	90	Toxic	100	100	100	IC50 (Plasmodium falciparum [12]): 22 nM; IC50 (Plasmodium falciparum [15]): 36 nM; IC50 (Plasmodium falciparum [23]): 49 nM
OC(c1cc(C(F)(F)F)nc2c(C(F)(F)F)cccc12)C1CCCCN1 (centres undefined) [MEFLOQUINE]	–	–	–	–	–	–	–	–	–	–	–	6.9	–	–	–	–	–	–	–	–	IC50 (Plasmodium falciparum [36]): 40 nM; IC50 (Plasmodium falciparum [37]): 30 nM; IC50 (Plasmodium falciparum [38]): 36 nM; IC50 (Plasmodium falciparum [39]): 62 nM
Nc1nc(N)nc(Nc2ccc([As]3SCC(CO)S3)cc2)n1 (centres undefined) [MELARSOPROL]	–	–	–	–	–	–	–	–	–	–	–	–	–	–	–	–	–	–	–	–	CC50 (MRC5 [33]): 12500 nM; IC50 (Trypanosoma brucei [40]): 200 nM
